Experimental data reported in ChEMBL document CHEMBL4007449, “Novel multi-substituted benzyl acridone derivatives as survivin inhibitors for hepatocellular carcinoma treatment” (Eur J Med Chem, 2017).
Activity calls are given as the source filed them. No cut-off for these calls is given here.

Experiments:
[1] = tested on: HepG2; assay: Downregulation of Bcl2 expression in human HepG2 cells at 10 uM after 24 hrs by Western blot method; assay type: functional, cell-based
Method in brief: (§1)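 HepG2 cells in 6 cm dishes exposed to a range of concentrations (1–10 µM) for 24 h. Lysate protein measured by BCA, run on 12% SDS-PAGE and transferred to PVDF. Membrane blocked in 5% milk for 1 h, primary antibody overnight at 4 °C, bands imaged after antibody hybridisation.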

[2] = target: Baculoviral IAP repeat-containing protein 5 (Homo sapiens) (UniProt O15392); assay: Binding affinity to survivin (unknown origin) after 20 mins by spectrofluorimetric titration method
Chain of Baculoviral IAP repeat-containing protein 5 (Homo sapiens) (O15392 whole entry): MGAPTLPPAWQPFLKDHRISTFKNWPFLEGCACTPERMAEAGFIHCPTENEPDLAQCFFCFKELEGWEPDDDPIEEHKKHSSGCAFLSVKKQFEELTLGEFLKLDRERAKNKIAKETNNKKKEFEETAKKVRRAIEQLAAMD
Method in brief: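 Intrinsic fluorescence titration of purified survivin (0.3 µM) in 10 mM PBS, pH 7.4, at 37 °C. Compound added to final 0–1.6 µM; 20 min incubation before recording emission spectra with excitation at 280 nm. Spectra compared with and without survivin.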

[3] = organism: Homo sapiens; assay: Inhibition of recombinant human topoisomerase-2-mediated decatenation at 50 uM using kinetoplast DNA as substrate after 30 mins agarose gel electrophoresis method relative to control
Method in brief: (§2)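 Human Topo II decatenation run by a contract laboratory. Compound or 50% DMSO combined with reaction mix and diluted enzyme, incubated 35 ± 2 °C for 30 min, then stop buffer added. Products separated on 1% agarose, stained 10 min with 2.3 µg/ml ethidium bromide, destained 20 min, bands quantified densitometrically. Doxorubicin at 1 and 10 µM as positive controls, no-compound negative control; run in duplicate.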

[4] = organism: Bos taurus; assay: Binding affinity to calf thymus DNA at 40 uM after 5 mins by UV absorbance spectrophotometric method; settings: in the assay text read “fluorescence spectroscopic method” for “UV absorbance spectrophotometric method”
Method in brief: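 Fluorescence emission titration on a spectrofluorometer in 5 mM Tris, 50 mM NaCl, pH 7.2. Compound fixed at 40 µM final; ct DNA added at 0, 8, 16, 24, 32, 40, 60, 80 and 120 µM final. DNA concentration set by UV using ε260 = 6600 M-1 cm-1. Excitation 280 nm; 5 min incubation before reading.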

[5] = tested on: HepG2; assay: Upregulation of cleaved PARP expression in human HepG2 cells up to 10 uM after 24 hrs by Western blot method; assay type: functional, cell-based; method in brief: as §1
[6] = target: T1, DNA topoisomerase 1 (Homo sapiens) (UniProt P11387); assay: Inhibition of recombinant human topoisomerase-1-mediated relaxation of pBR322 DNA substrate after 30 mins agarose gel electrophoresis method
T1 sequence (whole entry): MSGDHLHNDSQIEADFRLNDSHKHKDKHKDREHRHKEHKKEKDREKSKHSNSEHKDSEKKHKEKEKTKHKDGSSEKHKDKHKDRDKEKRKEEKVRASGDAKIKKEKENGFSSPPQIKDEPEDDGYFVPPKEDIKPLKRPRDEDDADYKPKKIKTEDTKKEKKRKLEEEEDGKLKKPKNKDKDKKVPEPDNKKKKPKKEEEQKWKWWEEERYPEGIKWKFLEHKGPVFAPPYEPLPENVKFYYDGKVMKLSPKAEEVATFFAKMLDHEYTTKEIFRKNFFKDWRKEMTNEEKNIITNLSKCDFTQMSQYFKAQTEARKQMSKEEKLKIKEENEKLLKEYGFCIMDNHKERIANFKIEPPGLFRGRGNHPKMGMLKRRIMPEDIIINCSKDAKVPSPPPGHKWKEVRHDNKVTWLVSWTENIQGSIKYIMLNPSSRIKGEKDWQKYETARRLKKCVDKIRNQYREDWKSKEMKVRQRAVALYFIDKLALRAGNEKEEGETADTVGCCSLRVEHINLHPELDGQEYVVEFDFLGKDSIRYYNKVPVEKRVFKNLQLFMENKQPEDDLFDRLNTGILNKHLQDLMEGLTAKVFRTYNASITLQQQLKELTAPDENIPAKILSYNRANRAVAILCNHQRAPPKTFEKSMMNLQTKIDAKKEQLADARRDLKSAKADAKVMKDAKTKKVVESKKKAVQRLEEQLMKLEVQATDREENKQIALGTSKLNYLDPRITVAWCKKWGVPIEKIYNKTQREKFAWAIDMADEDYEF

[7] = tested on: HepG2; assay: Downregulation of survivin expression in human HepG2 cells after 24 hrs by Western blot method; assay type: functional, cell-based; method in brief: as §1
[8] = tested on: HepG2; assay: Upregulation of cleaved caspase-7 expression in human HepG2 cells at 10 uM after 24 hrs by Western blot method; assay type: functional, cell-based; method in brief: as §1
[9] = tested on: MCF7; assay: Antiproliferative activity against human MCF7 cells after 48 hrs by MTT assay; assay type: functional, cell-based; settings: MCF7, 48 h
Method in brief: (§3)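 Cells grown in DMEM with 10% FBS at 37 °C, 5% CO2; seeded at 6 × 10^3 cells/well, allowed to attach 12 h, then exposed to compound at final 50, 25, 10, 1 and 0.1 µM for 48 h. MTT (5 mg/mL) added for 4 h, formazan dissolved in DMSO, absorbance read at 490 nm; IC50 taken from the resulting curve.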

[10] = tested on: HepG2; assay: Antiproliferative activity against human HepG2 cells after 48 hrs by MTT assay; assay type: functional, cell-based; settings: HepG2, 48 h; method in brief: as §3
[11] = Antiproliferative activity against human QGY7701 cells after 48 hrs by MTT assay; assay type: cell-based; settings: QGY7701, 48 h; method in brief: as §3
[12] = tested on: Mus musculus; assay: Toxicity in nude mouse ectopically xenografted with human HepG2 cells assessed as spleen weight index at 25 mg/kg, ip administered once in 2 days measured after 30 days (reference value: 0.002 to 0.0106); assay type: organism-based; settings: in vivo, 720 h
[13] = tested on: Mus musculus; assay: Toxicity in nude mouse ectopically xenografted with human HepG2 cells assessed as spleen weight at 25 mg/kg, ip administered once in 2 days measured after 30 days (reference value: 0.071 to 0.248 g); assay type: organism-based; settings: in vivo, 720 h
[14] = tested on: Mus musculus; assay: Toxicity in nude mouse ectopically xenografted with human HepG2 cells assessed as liver weight at 25 mg/kg, ip administered once in 2 days measured after 30 days (reference value: 0.069 to 0.434 g); assay type: organism-based; settings: in vivo, 720 h
[15] = tested on: Mus musculus; assay: Toxicity in nude mouse ectopically xenografted with human HepG2 cells assessed as liver weight index at 25 mg/kg, ip administered once in 2 days measured after 30 days (reference value: 0.0009 to 0.0187); assay type: organism-based; settings: in vivo, 720 h
[16] = tested on: Mus musculus; assay: Toxicity in nude mouse ectopically xenografted with human HepG2 cells assessed as body weight loss at 25 mg/kg, ip administered once in 2 days measured after 10 days relative to control; assay type: organism-based; settings: in vivo, 240 h
[17] = tested on: HepG2; assay: Antitumor activity against human HepG2 cells ectopically xenografted in nude mouse assessed as tumor growth inhibition at 25 mg/kg, ip administered once in 2 days measured after 30 days relative to control; assay type: functional; settings: read-out: TGI
[18] = organism: Homo sapiens; assay: Inhibition of recombinant human topoisomerase-2-mediated decatenation at 10 uM using kinetoplast DNA as substrate after 30 mins agarose gel electrophoresis method relative to control; method in brief: as §2
[19] = target: Baculoviral IAP repeat-containing protein 5 (Homo sapiens) (UniProt O15392); assay: Binding affinity to survivin (unknown origin) up to 1.8 uM after 20 mins by spectrofluorimetric titration method

Structure (SMILES) | IC50 [9] | IC50 [10] | also measured
COc1ccc(CNc2ccc(C(=O)NCCCN(C)C)c3[nH]c4c([N+](=O)[O-])cccc4c(=O)c23)cc1 |  |  | Activity [1]: Active; Activity [2]: Dose-dependent effect; inhibition [3]: 10.9%; Activity [4]: inactive; Activity [5]: Active; inhibition [6]: inactive; Activity [7]: Dose-dependent effect; Activity [8]: Active
COc1ccc(CNc2ccc(C(=O)NCCN(C)C)c3[nH]c4c([N+](=O)[O-])cccc4c(=O)c23)cc1 | 1.05 µM | 4.5 µM | 
COCCNC(=O)c1ccc(NCc2ccccc2)c2c(=O)c3cccc(C)c3[nH]c12 | > 50 µM | 17.2 µM | 
COCCNC(=O)c1ccc(NCc2cc(OC)c(OC)c(OC)c2)c2c(=O)c3cccc(C)c3[nH]c12 | > 50 µM | > 50 µM | 
COc1cccc2c(=O)c3c(NCc4ccccc4)ccc(C(=O)NCCN(C)C)c3[nH]c12 | 13.7 µM | 5.5 µM | 
Cc1cccc2c(=O)c3c(NCc4ccccc4)ccc(C(=O)NCCN(C)C)c3[nH]c12 | 5.48 µM | 7.99 µM | 
CN(C)CCCNC(=O)c1ccc(N(C)C)c2c(=O)c3cccc([N+](=O)[O-])c3[nH]c12 | 9.29 µM | 36.8 µM | 
CCc1ccc(CNc2ccc(C(=O)NCCCN(C)C)c3[nH]c4c([N+](=O)[O-])cccc4c(=O)c23)cc1 | 4.69 µM | 5.78 µM | 
CN(C)CCNC(=O)c1ccc(NCc2ccccc2)c2c(=O)c3cccc([N+](=O)[O-])c3[nH]c12 | 5.61 µM | 9.59 µM | 
Cc1cccc2c(=O)c3c(NN)ccc(C(=O)NCCN(C)C)c3[nH]c12 | 13 µM | 8.85 µM | 
COc1cc(CNc2ccc(C(=O)NCCN(C)C)c3[nH]c4c([N+](=O)[O-])cccc4c(=O)c23)cc(OC)c1OC | 5.73 µM | 7 µM | 
COc1cc(CNc2ccc(C(=O)NCCN(C)C)c3[nH]c4c(OC)cccc4c(=O)c23)cc(OC)c1OC | > 50 µM | > 50 µM | 
COCCNC(=O)c1ccc(NCc2ccc(OC)cc2)c2c(=O)c3cccc(C)c3[nH]c12 | > 50 µM | > 50 µM | 
COCCNC(=O)c1ccc(NCc2ccc(C(F)(F)F)cc2)c2c(=O)c3cccc(C)c3[nH]c12 | > 50 µM | > 50 µM | 
COc1ccc(CNc2ccc(C(=O)NCCN(C)C)c3[nH]c4c(C)cccc4c(=O)c23)cc1 | 6.84 µM | 2.11 µM | IC50 [11]: 6.91 µM
COc1ccc(CNc2ccc(C(=O)NCCN(C)C)c3[nH]c4c(Cl)cc(Cl)cc4c(=O)c23)cc1 | 17.5 µM | 17.5 µM | 
COc1cc(CNc2ccc(C(=O)NCCN(C)C)c3[nH]c4c(C)cccc4c(=O)c23)cc(OC)c1OC | 5.06 µM | 4.96 µM | 

Structure (SMILES) | IC50 [9] | IC50 [10] | also measured
O=c1[nH]cc(F)c(=O)[nH]1 [FLUOROURACIL] |  |  | Activity index [12]: 0.005 to 0.0144; Activity [13]: 0.091 to 0.26 g; Activity [14]: 0.062 to 0.419 g; Activity index [15]: 0.0034 to 0.0231; Activity [16]: 30%; inhibition in vivo at 25 mg/kg [17]: 64%
COc1ccc(CNc2ccc(C(=O)NCCCN(C)C)c3[nH]c4c(C)cccc4c(=O)c23)cc1 | 4.12 µM | 5.94 µM | 
CN(C)CCCNC(=O)c1ccc(NCc2ccccc2)c2c(=O)c3cccc([N+](=O)[O-])c3[nH]c12 | 2.92 µM | 2.43 µM | IC50 [11]: 3.97 µM
COc1cccc(CNc2ccc(C(=O)NCCN(C)C)c3[nH]c4c([N+](=O)[O-])cccc4c(=O)c23)c1 | 5.09 µM | 8.61 µM | 
Cc1cccc2c(=O)c3c(Cl)ccc(C(=O)NCCN(C)C)c3[nH]c12 | > 50 µM | > 50 µM | 
COc1cccc2c1C(=O)c1c(O)c3c(c(O)c1C2=O)C[C@@](O)(C(=O)CO)C[C@@H]3O[C@H]1C[C@H](N)[C@H](O)[C@H](C)O1 |  |  | inhibition [18]: 74.4%
COCCN1C(C)=[N+](Cc2cnccn2)C2Cc3ccccc3CC21 (centres undefined) | 4.13 µM | 15.3 µM | Activity [19]: inactive
COc1ccc(CNc2ccc(C(=O)NCCN(C)C)c3[nH]c4c(OC)cccc4c(=O)c23)cc1 | 6.13 µM | 5.15 µM | 
CN(C)CCNC(=O)c1ccc(Cl)c2c(=O)c3cccc([N+](=O)[O-])c3[nH]c12 | 2.28 µM | 14.5 µM | 
COc1ccc(CNc2ccc(C(=O)NCCCN(C)C)c3[nH]c4c(OC)cccc4c(=O)c23)cc1 | 9.97 µM | 10.8 µM | 
COc1ccc(CNc2ccc(C(=O)NCCCN(C)C)c3[nH]c4c(N)cccc4c(=O)c23)cc1 | 13.4 µM | 5.68 µM | 
CN(C)CCNC(=O)c1ccc(N(C)C)c2c(=O)c3cccc([N+](=O)[O-])c3[nH]c12 | 3.54 µM | 28.6 µM | 
COc1cccc2c(=O)c3c(NN)ccc(C(=O)NCCCN(C)C)c3[nH]c12 | 14.8 µM | 12.3 µM | 
COc1cccc(CNc2ccc(C(=O)NCCN(C)C)c3[nH]c4c(C)cccc4c(=O)c23)c1 | 3.65 µM | 2.82 µM | IC50 [11]: 3.12 µM
COc1cccc2c(=O)c3c(Cl)ccc(C(=O)NCCN(C)C)c3[nH]c12 | 18.5 µM | 24.7 µM | 
COCCNC(=O)c1ccc(NCc2cccc(OC)c2)c2c(=O)c3cccc(C)c3[nH]c12 | > 50 µM | > 50 µM | 
